In ChEMBL document CHEMBL1151231, “Antitumor agents. 233. Lantalucratins A-F, new cytotoxic naphthoquinones from Lantana involucrata” (J Nat Prod, 2004):
The source made the active and inactive calls. No cut-off for these calls is given here.

Tests used:
[1] = tested on: KB; test: Cytotoxicity against human KB cells at 10 uM after 3 days by SRB assay; type: functional
[2] = tested on: KB; test: Cytotoxicity against vincristine-resistant human KBVIN cells at 10 uM after 3 days by SRB assay; type: functional
[3] = tested on: KB; test: Cytotoxicity against etoposide-resistant human KB cells at 10 uM after 3 days by SRB assay; type: functional
[4] = tested on: KB; test: Cytotoxicity against camptothecin-resistant human KB cells at 10 uM after 3 days by SRB assay; type: functional, cell-based
[5] = tested on: A549; test: Cytotoxicity against human A549 cells after 3 days by SRB assay; type: functional, cell-based; conditions: A549, 72 h
Outline: (§1)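 Freshly trypsinized cells were seeded at 1500-7500 cells per well with test compound added from DMSO-diluted stock and cultured for 3 days. Attached cells were fixed with cold 50% trichloroacetic acid, stained with 0.4% sulforhodamine B, and the bound dye was solubilized and read at 562 nm. IC50 is the concentration giving a 50% drop in absorbance, or growth, relative to untreated cells.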

[6] = tested on: A549; test: Cytotoxicity against human A549 cells at 10 uM after 3 days by SRB assay; type: functional
[7] = tested on: 1A9; test: Cytotoxicity against human 1A9 cells at 10 uM after 3 days by SRB assay; type: functional, cell-based
[8] = tested on: 1A9; test: Cytotoxicity against paclitaxel-resistant human 1A9 cells after 3 days by SRB assay; type: functional, cell-based; conditions: 1A9, 72 h; outline: as §1
[9] = tested on: MCF7; test: Cytotoxicity against human MCF7 cells at 10 uM after 3 days by SRB assay; type: functional; conditions: MCF7, 72 h
[10] = tested on: MCF7; test: Cytotoxicity against human MCF7 cells after 3 days by SRB assay; type: functional, cell-based; conditions: MCF7, 72 h; outline: as §1
[11] = tested on: 1A9; test: Cytotoxicity against paclitaxel-resistant human 1A9 cells at 10 uM after 3 days by SRB assay; type: functional; conditions: for inhibition at 10 µM: 1A9, 72 h
[12] = tested on: CAKI-1; test: Cytotoxicity against human Caki1 cells at 10 uM after 3 days by SRB assay; type: functional; conditions: for inhibition at 10 µM: CAKI-1, 72 h
[13] = tested on: HOS; test: Cytotoxicity against human HOS cells at 10 uM after 3 days by SRB assay; type: functional, cell-based
[14] = Cytotoxicity against human U87MG cells after 3 days by SRB assay; type: functional, cell-based, U-87MG ATCC; conditions: U-87 MG, 72 h; outline: as §1
[15] = (§2) Cytotoxicity against human U87MG cells at 10 uM after 3 days by SRB assay; type: functional, U-87MG ATCC; conditions: U-87 MG, 72 h
[16] = tested on: KB; test: Cytotoxicity against human KB cells after 3 days by SRB assay; type: functional, cell-based; conditions: 72 h; outline: as §1
[17] = Cytotoxicity against vincristine-resistant human KBVIN cells after 3 days by SRB assay; type: functional, cell-based; conditions: 72 h; outline: as §1
[18] = tested on: KB; test: Cytotoxicity against etoposide-resistant human KB cells after 3 days by SRB assay; type: functional, cell-based; conditions: 72 h; outline: as §1
[19] = tested on: KB; test: Cytotoxicity against camptothecin-resistant human KB cells after 3 days by SRB assay; type: functional, cell-based; conditions: 72 h; outline: as §1
[20] = tested on: 1A9; test: Cytotoxicity against human 1A9 cells after 3 days by SRB assay; type: functional, cell-based; conditions: 1A9, 72 h; outline: as §1
[21] = tested on: HOS; test: Cytotoxicity against human HOS cells after 3 days by SRB assay; type: functional, cell-based; conditions: 72 h; outline: as §1
[22] = tested on: CAKI-1; test: Cytotoxicity against human Caki1 cells after 3 days by SRB assay; type: functional, cell-based; conditions: CAKI-1, 72 h; outline: as §1
[23] = tested on: U-87MG ATCC; test: as §2; type: functional

Compound | Activity [1] | Activity [2] | Activity [3] | Activity [4] | IC50 [5] [µM] | IC50 [8] [µM] | IC50 [10] [µM] | IC50 [14] [µM] | IC50 [16] [µM] | IC50 [17] [µM] | IC50 [18] [µM] | IC50 [19] [µM] | IC50 [20] [µM] | IC50 [21] [µM] | IC50 [22] [µM] | inhibition at 10 µM [12] [%] | other results
C=C(C)C(O)CC1=C(OC)C(=O)c2c(OC)cccc2C1=O (configuration not stated) [LANTALUCRATIN D] | inactive | inactive | inactive | inactive | > 10 | > 10 | > 10 | > 10 | – | – | – | – | – | – | – | – | inhibition at 10 µM ([6]; A549, 72 h): 7%; Activity [7]: inactive; inhibition at 10 µM [9]: 20%; inhibition at 10 µM [11]: 14%; Activity [12]: inactive; Activity [13]: inactive; inhibition at 10 µM [15]: 8%
C=C(C)C1CC2=C(O1)c1cccc(O)c1C(=O)C2=O (configuration not stated) [LANTALUCRATIN B] | – | – | – | – | 1.8 | 2.1 | 1 | 1.9 | 2.3 | 2.4 | 2.1 | 1 | 1.5 | 2.5 | > 5 | 16 | –
C=C(C)C1CC2=C(O1)c1ccccc1C(=O)C2=O (configuration not stated) | – | – | – | – | 2.7 | 2.3 | 1.2 | 3.4 | 3 | 3.9 | 3 | 2.2 | 2.1 | 4 | 9.6 | – | –
C=C(C)C1CC2=C(O1)c1cccc(OC)c1C(=O)C2=O (configuration not stated) [LANTALUCRATIN A] | – | – | – | – | 3.3 | > 5 | 1.6 | 4.7 | > 5 | > 5 | > 5 | 2.1 | 3.9 | 4.8 | – | – | inhibition at 10 µM ([1]; 72 h): 46%; inhibition at 10 µM ([2]; 72 h): 17%; inhibition at 10 µM ([3]; 72 h): 43%; inhibition at 10 µM [11]: 45%; Activity [12]: inactive
C=C(C)C1CC2=C(O1)c1ccc(O)cc1C(=O)C2=O (configuration not stated) [LANTALUCRATIN C] | – | – | – | – | 6 | 6.5 | 4.9 | 7.3 | 6.9 | 6.3 | 5.8 | 5.2 | 9.4 | 4.7 | – | – | –
CC1(C)CCC2=C(O1)c1ccccc1C(=O)C2=O [LAPACHONE] | – | – | – | – | 1.5 | 0.8 | 0.8 | 2 | 1.2 | 2.2 | 1.8 | 1 | 0.8 | 1.4 | > 5 | 42 | –
C=C(C)C(O)CC1=C(OC)C(=O)c2c(OC)ccc(O)c2C1=O (configuration not stated) [LANTALUCRATIN E] | inactive | inactive | inactive | inactive | 8.7 | 2.5 | 5.5 | 7 | – | – | – | – | 1.3 | 8.7 | > 10 | 8 | –
C=C(C)C(O)CC1=C(OC)C(=O)c2cc(OC)c(O)c(O)c2C1=O (configuration not stated) [LANTALUCRATIN F] | inactive | inactive | inactive | inactive | – | – | > 10 | – | – | – | – | – | – | – | > 10 | 13 | Activity [6]: inactive; Activity [7]: inactive; inhibition at 10 µM [9]: 9%; Activity [11]: inactive; Activity [13]: inactive; Activity [23]: inactive
C=C(C)C1CC2=C(O1)C(=O)c1ccccc1C2=O (stereo not drawn) [DEHYDROISO-ALPHA-LAPACHONE] | – | – | – | – | 6.4 | 2.8 | 1.2 | 2.6 | 4.1 | 5.7 | 3.5 | 3.2 | 2.6 | 3.6 | > 10 | 26 | –
